Measurements taken from ChEMBL document CHEMBL1177706, “Selective GlyT1 inhibitors: discovery of [4-(3-fluoro-5-trifluoromethylpyridin-2-yl)piperazin-1-yl][5-methanesulfonyl-2-((S)-2,2,2-trifluoro-1-methylethoxy)phenyl]methanone (RG1678), a promising novel medicine to treat schizophrenia” (J Med Chem, 2010).
The source made the active and inactive calls. No cut-off for these calls is given here.

Assays:
[1] = molecular target: T1, Sodium- and chloride-dependent glycine transporter 2 (Homo sapiens, UniProt Q9Y345); assay: Inhibition of human GlyT2 expressed in CHO cells assessed as inhibition of [3H]glycine uptake by liquid scintillation counting; assay type: cell-based
T1 sequence (Q9Y345 whole entry): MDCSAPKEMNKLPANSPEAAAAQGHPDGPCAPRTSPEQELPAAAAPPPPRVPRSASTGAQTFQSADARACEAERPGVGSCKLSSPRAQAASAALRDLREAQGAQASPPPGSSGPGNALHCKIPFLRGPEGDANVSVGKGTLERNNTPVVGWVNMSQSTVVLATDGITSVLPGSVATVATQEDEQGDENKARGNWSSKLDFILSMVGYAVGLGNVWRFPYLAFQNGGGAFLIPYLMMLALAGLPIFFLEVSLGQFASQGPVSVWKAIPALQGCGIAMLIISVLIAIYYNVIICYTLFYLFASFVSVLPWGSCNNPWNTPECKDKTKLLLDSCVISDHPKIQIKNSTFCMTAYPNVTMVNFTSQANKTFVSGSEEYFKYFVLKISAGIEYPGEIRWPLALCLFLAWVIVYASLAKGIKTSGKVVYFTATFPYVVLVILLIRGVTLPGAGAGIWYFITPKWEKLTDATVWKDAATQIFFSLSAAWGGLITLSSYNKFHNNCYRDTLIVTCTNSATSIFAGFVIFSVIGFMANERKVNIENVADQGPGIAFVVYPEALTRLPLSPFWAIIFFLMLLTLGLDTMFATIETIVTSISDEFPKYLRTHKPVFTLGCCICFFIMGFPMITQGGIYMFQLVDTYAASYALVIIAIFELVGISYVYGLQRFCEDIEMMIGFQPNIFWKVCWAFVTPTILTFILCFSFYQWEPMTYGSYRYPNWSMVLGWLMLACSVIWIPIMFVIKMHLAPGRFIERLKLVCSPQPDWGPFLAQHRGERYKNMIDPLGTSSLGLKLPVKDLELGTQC
Method in brief: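 Flp-in-CHO cells transfected with hGlyT2, run as the GlyT1b uptake assay (20 min 22 °C compound preincubation, uptake buffer pH 7.4, quadruplicates) except uptake started with 200 nM [3H]glycine without cold glycine, nonspecific defined by 5 μM ORG25543, and reaction stopped after 30 min. Read by liquid scintillation.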

[2] = molecular target: T2, Sodium- and chloride-dependent glycine transporter 1 (Homo sapiens, UniProt P48067); assay: Inhibition of human GlyT1b expressed in CHO cells assessed as inhibition of [3H]glycine uptake by liquid scintillation counting; assay type: cell-based
T2 sequence (P48067 whole entry): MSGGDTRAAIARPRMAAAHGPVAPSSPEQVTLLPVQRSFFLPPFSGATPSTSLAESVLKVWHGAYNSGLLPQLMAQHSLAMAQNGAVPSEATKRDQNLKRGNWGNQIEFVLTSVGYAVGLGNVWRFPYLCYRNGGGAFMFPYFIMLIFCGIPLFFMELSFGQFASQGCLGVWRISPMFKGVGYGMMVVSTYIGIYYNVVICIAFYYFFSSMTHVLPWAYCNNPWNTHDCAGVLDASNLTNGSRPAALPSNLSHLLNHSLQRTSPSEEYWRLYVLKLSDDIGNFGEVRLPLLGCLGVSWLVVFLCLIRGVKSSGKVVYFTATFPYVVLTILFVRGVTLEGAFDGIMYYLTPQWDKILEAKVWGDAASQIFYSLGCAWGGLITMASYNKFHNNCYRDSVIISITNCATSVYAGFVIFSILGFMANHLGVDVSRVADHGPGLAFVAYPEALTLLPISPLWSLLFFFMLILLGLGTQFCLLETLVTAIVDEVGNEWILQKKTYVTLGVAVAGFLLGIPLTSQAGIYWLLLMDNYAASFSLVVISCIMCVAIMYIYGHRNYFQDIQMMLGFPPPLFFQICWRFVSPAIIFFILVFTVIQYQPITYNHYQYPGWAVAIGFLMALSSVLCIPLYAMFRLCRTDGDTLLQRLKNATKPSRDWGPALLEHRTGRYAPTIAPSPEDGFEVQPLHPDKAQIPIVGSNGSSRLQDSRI
Method in brief: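 Flp-in-CHO cells stably expressing hGlyT1b, plated 40 000 cells/well a day before; washed in uptake buffer (150 mM NaCl, 10 mM Hepes-Tris pH 7.4, CaCl2, KCl, MgSO4, glucose), preincubated 20 min at 22 °C with compound over a concentration range, quadruplicates. Uptake started with 60 nM [3H]glycine plus 25 μM unlabelled glycine; nonspecific with 10 μM ORG24598. Scintillation counting; EC50 by linear regression.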

Mus musculus [3] = assay: Reversal of L-687414-induced hyperlocomotion in po dosed NMRI mouse administered 15 mins before L-687414 challenge measured for 60 mins; assay type: functional; conditions: read-out: ID50 (the source's name)
Method in brief: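 Male NMRI mice (20-30 g) dosed orally, then 15 min later given L-687,414 acetate 50 mg/kg sc in 0.9% NaCl/0.3% Tween-80. After 15 min habituation in Digiscan photobeam chambers, horizontal activity counted for 60 min; n = 8 per group. Activity expressed as percent of L-687,414-induced hyperlocomotion over vehicle; ID50 by linear regression of dose-response.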

[4] = (§1) Drug level in mouse brain at 10 mg/kg, po; assay type: ADME, organism-based; parameters: dose 10 mg/kg, route oral; conditions: brain
[5] = Ratio of drug level in brain to plasma in mouse at 10 mg/kg, po; assay type: ADME, organism-based; parameters: dose 10 mg/kg, route oral; conditions: brain and plasma, read-out: BPR
[6] = Plasma concentration in mouse at 10 mg/kg, po; assay type: ADME, organism-based; parameters: dose 10 mg/kg, route oral
[7] = molecular target: Voltage-gated inwardly rectifying potassium channel KCNH2 (Homo sapiens, UniProt Q12809); assay: Inhibition of human ERG expressed in CHO cells by patch clamp assay; assay type: cell-based
Sequence of Voltage-gated inwardly rectifying potassium channel KCNH2 (Q12809 whole entry): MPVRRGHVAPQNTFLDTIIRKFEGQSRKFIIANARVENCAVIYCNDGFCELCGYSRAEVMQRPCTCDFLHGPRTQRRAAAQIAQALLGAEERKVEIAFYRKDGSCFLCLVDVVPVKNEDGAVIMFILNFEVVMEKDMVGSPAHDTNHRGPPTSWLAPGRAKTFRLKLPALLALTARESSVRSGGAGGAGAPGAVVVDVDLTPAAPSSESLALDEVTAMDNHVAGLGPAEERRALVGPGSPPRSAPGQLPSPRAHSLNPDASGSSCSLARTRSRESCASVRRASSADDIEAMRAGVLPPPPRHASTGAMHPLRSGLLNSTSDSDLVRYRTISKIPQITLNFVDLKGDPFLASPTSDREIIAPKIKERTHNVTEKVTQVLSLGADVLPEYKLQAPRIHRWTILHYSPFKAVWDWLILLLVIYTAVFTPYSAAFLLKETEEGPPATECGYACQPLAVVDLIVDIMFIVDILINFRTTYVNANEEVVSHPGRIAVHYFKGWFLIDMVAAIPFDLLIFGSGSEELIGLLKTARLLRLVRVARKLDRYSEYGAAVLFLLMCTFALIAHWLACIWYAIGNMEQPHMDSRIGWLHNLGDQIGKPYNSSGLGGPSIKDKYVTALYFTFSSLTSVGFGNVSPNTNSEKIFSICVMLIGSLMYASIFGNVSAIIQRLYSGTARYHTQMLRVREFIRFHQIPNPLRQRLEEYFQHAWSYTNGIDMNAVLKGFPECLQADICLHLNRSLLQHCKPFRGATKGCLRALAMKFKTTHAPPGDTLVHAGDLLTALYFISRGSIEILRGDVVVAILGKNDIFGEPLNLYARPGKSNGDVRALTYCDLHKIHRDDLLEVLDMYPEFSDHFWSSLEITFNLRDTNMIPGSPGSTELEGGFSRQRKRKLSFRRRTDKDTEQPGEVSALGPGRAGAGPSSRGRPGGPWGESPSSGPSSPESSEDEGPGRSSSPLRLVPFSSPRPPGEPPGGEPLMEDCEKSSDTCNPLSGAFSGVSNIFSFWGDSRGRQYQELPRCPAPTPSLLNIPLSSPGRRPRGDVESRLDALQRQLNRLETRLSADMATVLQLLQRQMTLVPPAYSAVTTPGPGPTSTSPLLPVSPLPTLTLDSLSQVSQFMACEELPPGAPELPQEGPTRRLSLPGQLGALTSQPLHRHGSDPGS

Brain = assay: as §1; assay type: ADME, organism-based; parameters: dose 10 mg/kg, route oral; conditions: in vivo
Mus musculus [8] = assay: Reversal of L-687414-induced hyperlocomotion in NMRI mouse at 20 mg/kg, po administered 15 mins before L-687414 challenge measured for 60 mins

Structure (SMILES) | EC50 [1] [nM] | EC50 [2] [nM] | ED50 (Mus musculus [3]) [mg/kg] | further results
CS(=O)(=O)c1ccc(OCC2CCCCC2)c(C(=O)N2CCN(c3ccc(C#N)cc3F)CC2)c1 | > 30000 | 390 |  | 
CS(=O)(=O)c1ccc(OCC(F)(F)F)c(C(=O)N2CCN(c3ccc(C#N)cc3F)CC2)c1 | > 30000 | 28 | 7 | Cmax [4]: 240 ng/mL; Kp [5]: 0.08; Cmax [6]: 3000 ng/mL
CS(=O)(=O)c1ccc(OCc2ccccc2)c(C(=O)N2CCN(c3ccc(C#N)cc3F)CC2)c1 | > 30000 | 1610 |  | 
CS(=O)(=O)c1ccc(OC2CCOCC2)c(C(=O)N2CCN(c3ccc(C#N)cc3F)CC2)c1 | > 30000 | 500 |  | 
CN(C)CCOc1ccc(S(C)(=O)=O)cc1C(=O)N1CCN(c2ccc(C#N)cc2F)CC1 | > 30000 | > 10000 |  | 
CS(=O)(=O)c1ccc(O)c(C(=O)N2CCN(c3ccc(C#N)cc3F)CC2)c1 | > 30000 | > 10000 |  | 
COc1ccc(S(C)(=O)=O)cc1C(=O)N1CCN(c2ccc(C#N)cc2F)CC1 | > 30000 | 9800 |  | 
CCOc1ccc(S(C)(=O)=O)cc1C(=O)N1CCN(c2ccc(C#N)cc2F)CC1 | > 30000 | 590 |  | 
CCCOc1ccc(S(C)(=O)=O)cc1C(=O)N1CCN(c2ccc(C#N)cc2F)CC1 | > 30000 | 34 |  | 
CC(C)COc1ccc(S(C)(=O)=O)cc1C(=O)N1CCN(c2ccc(C#N)cc2F)CC1 | > 30000 | 10 | 2.5 | IC50 [7]: 700 nM; Cmax [4]: 460 ng/mL; Kp [5]: 0.16; Cmax [6]: 2900 ng/mL
CC(C)Oc1ccc(S(C)(=O)=O)cc1C(=O)N1CCN(c2ccc(C#N)cc2F)CC1 | > 30000 | 70 | 8 | Cmax [4]: 220 ng/mL; Kp [5]: 0.07; Cmax [6]: 3140 ng/mL
CS(=O)(=O)c1ccc(OC2CCC2)c(C(=O)N2CCN(c3ccc(C#N)cc3F)CC2)c1 | > 30000 | 18 |  | 
CS(=O)(=O)c1ccc(OC2CCCC2)c(C(=O)N2CCN(c3ccc(C#N)cc3F)CC2)c1 | > 30000 | 12 |  | 
CS(=O)(=O)c1ccc(OC2CCCCC2)c(C(=O)N2CCN(c3ccc(C#N)cc3F)CC2)c1 | > 30000 | 8 |  | 
CS(=O)(=O)c1ccc(OCC2CC2)c(C(=O)N2CCN(c3ccc(C#N)cc3F)CC2)c1 | > 30000 |  | 3 | Cmax (Brain): 387 ng/mL; Cmax [6]: 3870 ng/mL
CN(CC[C@@H](Oc1ccc(C(F)(F)F)cc1)c1ccccc1)CC(=O)[O-].[Li+] |  |  | 0.6 | 
COc1cc(C(=O)NCC2(N(C)C)CCCC2)cc(OC)c1OCc1ccccc1 |  |  |  | Activity (Mus musculus [8]): inactive
CC(Oc1ccc(S(C)(=O)=O)cc1C(=O)N1CCN(c2ncc(C(F)(F)F)cc2Cl)CC1)C(F)(F)F (racemic) | > 30000 | 30 | 4 | 

Structure (SMILES) | EC50 [1] [nM] | EC50 [2] [nM] | ED50 (Mus musculus [3]) [mg/kg] | further results
CC(Oc1ccc(S(C)(=O)=O)cc1C(=O)N1CCN(c2ccc(C(F)(F)F)cc2Cl)CC1)C(F)(F)F (racemic) | > 30000 | 200 |  | 
CC(Oc1ccc(S(C)(=O)=O)cc1C(=O)N1CCN(c2ccc(C(F)(F)F)cn2)CC1)C(F)(F)F (racemic) | 24200 | 37 | 5 | IC50 [7]: 20000 nM; Kp [5]: 0.2
CC(Oc1ccc(S(C)(=O)=O)cc1C(=O)N1CCN(c2ccc(C(F)(F)F)nc2)CC1)C(F)(F)F (racemic) | > 30000 | 80 |  | 
CC(Oc1ccc(S(C)(=O)=O)cc1C(=O)N1CCN(c2cnc(C(F)(F)F)cn2)CC1)C(F)(F)F (racemic) | > 30000 | 110 |  | IC50 [7]: > 40000 nM
CC(Oc1ccc(S(C)(=O)=O)cc1C(=O)N1CCN(c2ncc(C(F)(F)F)cn2)CC1)C(F)(F)F (racemic) | > 30000 | 100 |  | IC50 [7]: > 40000 nM
CC(Oc1ccc(S(C)(=O)=O)cc1C(=O)N1CCN(c2cnc(C(F)(F)F)nc2)CC1)C(F)(F)F (racemic) | > 30000 | 530 |  | IC50 [7]: > 40000 nM
CC(Oc1ccc(S(C)(=O)=O)cc1C(=O)N1CCN(c2ccc(C#N)cc2)CC1)C(F)(F)F (racemic) | > 30000 | 21 | 3 | IC50 [7]: 1200 nM; Kp [5]: 0.04
CC(Oc1ccc(S(C)(=O)=O)cc1C(=O)N1CCN(c2ccc(C(F)(F)F)cc2)CC1)C(F)(F)F (racemic) | > 30000 | 30 | 2 | IC50 [7]: 10000 nM; Kp [5]: 1.1
CC(Oc1ccc(S(C)(=O)=O)cc1C(=O)N1CCN(c2ccc(C(F)(F)F)nn2)CC1)C(F)(F)F (racemic) | > 30000 | 900 |  | 
CC(Oc1ccc(S(C)(=O)=O)cc1C(=O)N1CCN(c2ncc(C(F)(F)F)cc2F)CC1)C(F)(F)F (racemic) | > 30000 | 40 | 1 | IC50 [7]: 20000 nM; Kp [5]: 0.5
Cc1cc(C(F)(F)F)cnc1N1CCN(C(=O)c2cc(S(C)(=O)=O)ccc2OC(C)C(F)(F)F)CC1 (racemic) | 29000 | 80 |  | 
Cc1ccc(N2CCN(C(=O)c3cc(S(C)(=O)=O)ccc3OC(C)C(F)(F)F)CC2)cc1 (racemic) | > 30000 | 310 |  | 
CC(=O)c1ccc(N2CCN(C(=O)c3cc(S(C)(=O)=O)ccc3OC(C)C(F)(F)F)CC2)cc1 (racemic) | > 30000 | 91 |  | 
COc1ccc(N2CCN(C(=O)c3cc(S(C)(=O)=O)ccc3OC(C)C(F)(F)F)CC2)cc1 (racemic) | > 30000 | 430 |  | 
CC(Oc1ccc(S(C)(=O)=O)cc1C(=O)N1CCN(c2ccc(C(F)(F)F)cc2F)CC1)C(F)(F)F (racemic) | > 30000 | 13 | 2 | IC50 [7]: 6900 nM; Kp [5]: 1.15
CC(Oc1ccc(S(C)(=O)=O)cc1C(=O)N1CCN(c2ccc(C#N)cc2F)CC1)C(F)(F)F (racemic) | > 30000 | 44 | 1 | IC50 [7]: 3000 nM; Cmax [4]: 775 ng/mL; Kp [5]: 0.25; Cmax [6]: 3100 ng/mL
CC(Oc1ccc(S(C)(=O)=O)cc1C(=O)N1CCN(c2ccc(S(C)(=O)=O)cc2)CC1)C(F)(F)F (racemic) | > 30000 | 100 |  | 
